Among the data in ChEMBL document CHEMBL3244429, “Antischistosomal effects of 5-(2,4,5-trichlorophenyl)hydantoin and related compounds” (J Med Chem, 1977) are Activity, inhibition in vivo and MTD values, retold here.

The test system of series [1] is Schistosoma mansoni. Nature of the series: Antischistosomal activity against Schistosoma mansoni Puerto Rican infected mouse assessed as infected mouse at 314 mg/kg/day, through diet for 14 days. It is filed as functional. An outline of the steps:
(§1)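 Mice carrying a Puerto Rican strain of S. mansoni received drug mixed into a powdered diet for 14 days, with dose expressed as mg/kg per day. The read-out was the reduction in live schistosomes in the infected mice.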

Series [2] concerns Schistosoma mansoni. Put plainly: Antischistosomal activity against Schistosoma mansoni Puerto Rican infected mouse assessed as reduction in live schistosomes at 314 mg/kg/day, through diet for 14 days. It is filed as functional. As to conditions: 336 h. An outline of the steps: as §1
The test system of series [3] is Schistosoma mansoni. Put plainly: Antischistosomal activity against Schistosoma mansoni Puerto Rican infected mouse assessed as infected mouse at 140 mg/kg/day, through diet for 14 days. It is filed as functional. The procedure, abridged:
as §1

A short description of series [4]: Toxicity in mouse po dosed through diet for 14 days. It is filed as organism-based. As to conditions: in vivo. An outline of the steps:
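Mice infected with a Puerto Rican strain of *Schistosoma mansoni*; drug mixed into a powdered diet and fed orally for 14 days; doses expressed as mg/kg per day.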

Series [5] concerns Schistosoma mansoni. Put plainly: Antischistosomal activity against Schistosoma mansoni Puerto Rican infected mouse assessed as reduction in live schistosomes at 140 mg/kg/day, through diet for 14 days. The format is functional. As to conditions: 336 h. An outline of the steps:
as §1

The subject of series [6] is Schistosoma mansoni. Put plainly: Antischistosomal activity against Schistosoma mansoni Puerto Rican infected mouse assessed as infected mouse at 305 mg/kg/day, through diet for 14 days. The format is functional. The procedure, abridged:
as §1

The subject of series [7] is Schistosoma mansoni. Nature of the series: Antischistosomal activity against Schistosoma mansoni Puerto Rican infected mouse assessed as reduction in live schistosomes at 305 mg/kg/day, through diet for 14 days. It is filed as functional. As to conditions: 336 h. An outline of the steps:
as §1

Series [8] has as its system Schistosoma mansoni. Nature of the series: Antischistosomal activity against Schistosoma mansoni Puerto Rican infected mouse assessed as infected mouse at 336 mg/kg/day, through diet for 14 days. It is filed as functional. The procedure, abridged:
as §1

Series [9] relates to Schistosoma mansoni. Nature of the series: Antischistosomal activity against Schistosoma mansoni Puerto Rican infected mouse assessed as reduction in live schistosomes at 336 mg/kg/day, through diet for 14 days. The format is functional. As to conditions: 336 h. The procedure, abridged: as §1
For series [10], the system named is Schistosoma mansoni. Nature of the series: Antischistosomal activity against Schistosoma mansoni Puerto Rican infected mouse assessed as reduction in live schistosomes at 200 mg/kg/day, through gavage for 5 days. As to conditions: po, 120 h. The format is functional.
Series [11] deals with Schistosoma mansoni. Put plainly: Antischistosomal activity against Schistosoma mansoni Puerto Rican infected mouse assessed as infected mouse at 200 mg/kg/day, through gavage for 5 days. It is filed as functional.
Series [12] relates to Schistosoma mansoni. Nature of the series: Antischistosomal activity against Schistosoma mansoni Puerto Rican infected mouse assessed as reduction in live schistosomes at 269 mg/kg/day, through diet for 14 days. The format is functional. As to conditions: 336 h. The procedure, abridged:
as §1

Series [13] deals with Schistosoma mansoni. Put plainly: Antischistosomal activity against Schistosoma mansoni Puerto Rican infected mouse assessed as infected mouse at 100 mg/kg/day, through gavage for 10 days. It is filed as functional.
Series [14] concerns Schistosoma mansoni. Put plainly: Antischistosomal activity against Schistosoma mansoni Puerto Rican infected mouse assessed as infected mouse at 269 mg/kg/day, through diet for 14 days. The format is functional. The procedure, abridged:
as §1

Series [15] concerns Schistosoma mansoni. Put plainly: Antischistosomal activity against Schistosoma mansoni Puerto Rican infected mouse assessed as reduction in live schistosomes at 100 mg/kg/day, through gavage for 10 days. The format is functional. As to conditions: po, 240 h.
Series [16] has as its system Schistosoma mansoni. Put plainly: Antischistosomal activity against Schistosoma mansoni Puerto Rican infected mouse assessed as reduction in live schistosomes at 332 mg/kg/day, through diet for 14 days. As to conditions: 336 h. The format is functional. An outline of the steps:
as §1

Series [17] relates to Schistosoma mansoni. Nature of the series: Antischistosomal activity against Schistosoma mansoni Puerto Rican infected mouse assessed as infected mouse at 332 mg/kg/day, through diet for 14 days. The format is functional. An outline of the steps: as §1
Series [18] relates to Schistosoma mansoni. Put plainly: Antischistosomal activity against Schistosoma mansoni Puerto Rican infected mouse assessed as infected mouse at 297 mg/kg/day, through diet for 14 days. The format is functional. An outline of the steps: as §1
Series [19] concerns Schistosoma mansoni. Put plainly: Antischistosomal activity against Schistosoma mansoni Puerto Rican infected mouse assessed as reduction in live schistosomes at 297 mg/kg/day, through diet for 14 days. As to conditions: 336 h. It is filed as functional. An outline of the steps:
as §1

The subject of series [20] is Schistosoma mansoni. Nature of the series: Antischistosomal activity against Schistosoma mansoni Puerto Rican infected mouse assessed as reduction in live schistosomes at 301 mg/kg/day, through diet for 14 days. The format is functional. As to conditions: 336 h. The procedure, abridged: as §1
Series [21] concerns Schistosoma mansoni. Put plainly: Antischistosomal activity against Schistosoma mansoni Puerto Rican infected mouse assessed as infected mouse at 301 mg/kg/day, through diet for 14 days. The format is functional. An outline of the steps: as §1
Series [22] relates to Schistosoma mansoni. Put plainly: Antischistosomal activity against Schistosoma mansoni Puerto Rican infected mouse assessed as reduction in live schistosomes at 265 mg/kg/day, through diet for 14 days. As to conditions: 336 h. The format is functional. An outline of the steps: as §1
The test system of series [23] is Schistosoma mansoni. Nature of the series: Antischistosomal activity against Schistosoma mansoni Puerto Rican infected mouse assessed as infected mouse at 265 mg/kg/day, through diet for 14 days. The format is functional. An outline of the steps: as §1
For series [24], the system named is Schistosoma mansoni. Put plainly: Antischistosomal activity against Schistosoma mansoni Puerto Rican infected mouse assessed as infected mouse at 146 mg/kg/day, through diet for 14 days. The format is functional. The procedure, abridged: as §1
The test system of series [25] is Schistosoma mansoni. Nature of the series: Antischistosomal activity against Schistosoma mansoni Puerto Rican infected mouse assessed as reduction in live schistosomes at 146 mg/kg/day, through diet for 14 days. As to conditions: 336 h. The format is functional. The procedure, abridged:
as §1

Series [26] has as its system Schistosoma mansoni. Put plainly: Antischistosomal activity against Schistosoma mansoni Puerto Rican infected mouse assessed as infected mouse at 396 mg/kg/day, through diet for 14 days. It is filed as functional. An outline of the steps: as §1
Series [27] deals with Schistosoma mansoni. Nature of the series: Antischistosomal activity against Schistosoma mansoni Puerto Rican infected mouse assessed as reduction in live schistosomes at 396 mg/kg/day, through diet for 14 days. The format is functional. As to conditions: 336 h. The procedure, abridged: as §1

For orientation: inhibition in vivo means the share of the control response that was lost under treatment.

Take `CC1(c2ccc([N+](=O)[O-])cc2)NC(=O)NC1=O` (configuration not stated): the Activity with Schistosoma mansoni [1] came out at 100%. Also, the inhibition in vivo at 314 mg/kg/day with Schistosoma mansoni [2] was determined as 0%.
With `CCN(CC)CCNc1ccc(C)c2sc3ccccc3c(=O)c12.Cl` [LUCANTHONE HYDROCHLORIDE], the Activity in the series with Schistosoma mansoni [3] is reported as 90%. In [4], this compound registered an MTD at 336 h of 140 mg/kg. In the series on Schistosoma mansoni [5], the inhibition in vivo at 140 mg/kg/day came out at 71%.
As for `O=C1NC(=O)C(c2c(Cl)ccc(Cl)c2Cl)N1` (configuration not stated), the Activity in the series with Schistosoma mansoni [6] was found to be 100%. In the series with Schistosoma mansoni [7], the inhibition in vivo at 305 mg/kg/day stood at 0%.
For the compound `CN1C(=O)C(c2cc(Cl)c(Cl)cc2Cl)N(C)C1=O` (configuration not stated), in the series on Schistosoma mansoni [8], the Activity is reported as 83%. The inhibition in vivo at 336 mg/kg/day with Schistosoma mansoni [9] worked out at 88%.
On to `O=C1[N-]C(=O)C(c2cc(Cl)c(Cl)cc2Cl)N1.[Na+]` (configuration not stated), for which, in the series with Schistosoma mansoni [10], the inhibition in vivo at 200 mg/kg/day was 86%. Moreover, the Activity in the series with Schistosoma mansoni [11], in the series on Schistosoma mansoni [13] and with Schistosoma mansoni [14] was 100% throughout. In addition, the inhibition in vivo at 269 mg/kg/day in the series with Schistosoma mansoni [12] worked out at 65%. Further, the inhibition in vivo at 100 mg/kg/day in the series on Schistosoma mansoni [15] was 76%.
Take `Cc1c(Cl)ccc(C2(C)NC(=O)NC2=O)c1Cl` (configuration not stated): the inhibition in vivo at 332 mg/kg/day in the series on Schistosoma mansoni [16] is 26%. Moreover, the Activity with Schistosoma mansoni [17] was 100%.
Regarding `CC1(c2cc(Cl)c(Cl)cc2Cl)NC(=O)NC1=O` (configuration not stated), in the series with Schistosoma mansoni [18], the Activity is 66%. For the same compound, the inhibition in vivo at 297 mg/kg/day in the series on Schistosoma mansoni [19] came out at 90%.
As for `CC1(c2ccc(Cl)cc2Cl)NC(=O)NC1=O` (configuration not stated), in the series with Schistosoma mansoni [20], the inhibition in vivo at 301 mg/kg/day was determined as 8%. The Activity with Schistosoma mansoni [21] turned out to be 100%.
As to `CN1C(=O)NC(c2cc(Cl)c(Cl)cc2Cl)C1=O` (configuration not stated), the inhibition in vivo at 265 mg/kg/day with Schistosoma mansoni [22] came to 83%. Moreover, the Activity in the series on Schistosoma mansoni [23] came to 33%.
Consider `O=C1NC(c2cc(Cl)c(Cl)cc2Cl)C(=O)N1CO` (configuration not stated), for which, in the series on Schistosoma mansoni [24], the Activity is given as 100%. Further, the inhibition in vivo at 146 mg/kg/day with Schistosoma mansoni [25] turned out to be 0%.
`CN1C(=O)NC(=O)C1c1cc(Cl)c(Cl)cc1Cl` (configuration not stated): in the series with Schistosoma mansoni [26], the Activity worked out at 83%. Further, the inhibition in vivo at 396 mg/kg/day in the series on Schistosoma mansoni [27] was 71%.
